Results reported in ChEMBL document CHEMBL2093137, “WHO-TDR NTD Screening”.
≈ marks a conversion by molar mass, not a printed value.

Columns and labels:
[1] = test system: Trypanosoma cruzi; assay: WHO-TDR: Chagas disease; assay type: functional, organism-based, Homo sapiens; details: MRC5
Summary of the method: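 Following previously published standard procedures, with a reference drug as positive control, a whole-organism assay was run on Trypanosoma cruzi Tulahuen CL2 beta-galactosidase strain amastigotes inside MRC-5SV2 human lung fibroblast host cells. The 10,000 compounds tested formed a diverse Life Chemicals library filtered for drug-likeness and reactive groups. Results are expressed as IC50 for antiparasitic potency.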

[2] = test system: Trypanosoma brucei brucei; assay: WHO-TDR: Human African Trypanosomiasis (HAT); assay type: functional, organism-based; details: Squib-427
Summary of the method: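 Values are IC50 figures for antiparasitic potency. They come from a whole-organism screen of 10,000 diverse Life Chemicals compounds against bloodstream-form Trypanosoma brucei (Squib 427 strain).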

[3] = WHO-TDR: Cytotoxicity; assay type: toxicity, cell-based; details: human, MRC5 cells
[4] = test system: Onchocerca ochengi; assay: WHO-TDR: Onchocerciasis; assay type: functional; set-up: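 at 12.5 µM on microfilariae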
Summary of the method: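 Onchocerca ochengi or Onchocerca lienalis, animal pathogens used as surrogates for the human parasite, were screened as whole microfilariae against a 10,000-compound diverse library from Life Chemicals. The reported measures of activity are percent inhibition and IC50.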

[5] = test system: Plasmodium falciparum K1; assay: WHO-TDR: Malaria; assay type: functional, organism-based, Homo sapiens; details: Erythrocyte
Summary of the method: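 Values are IC50 figures for antiplasmodial potency. They come from a whole-organism screen of 10,000 diverse Life Chemicals compounds against Plasmodium falciparum K1 growing inside human red blood cells, run by previously published standard procedures.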

[6] = test system: Leishmania infantum; assay: WHO-TDR: Leishmaniasis; assay type: functional, organism-based, Mus musculus; details: Macrophage
Summary of the method: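 Values are IC50 figures for antiparasitic potency. They come from a whole-organism screen of a 10,000-compound diverse Life Chemicals library against Leishmania infantum MHOM/MA(BE)/67 amastigotes inside murine peritoneal macrophage host cells.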

[7] = test system: Brugia malayi; assay: WHO-TDR: Lymphatic Filariasis; assay type: functional; set-up: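 tested at 10 µM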
Summary of the method: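 Percent inhibition and IC50 describe activity against Brugia malayi microfilariae in a whole-organism screen. The screen used previously published standard procedures with reference drugs as positive controls. Compounds came from a diverse Life Chemicals library of 10,000, filtered for drug-likeness and reactive groups.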

[8] = test system: Schistosoma mansoni; assay: WHO-TDR: Schistosomiasis; assay type: functional; set-up: concentration or dose not given beside the values
Summary of the method: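 Larval and/or adult Schistosoma mansoni (Puerto Rican strain) were tested whole against 10,000 diverse compounds from Life Chemicals. The procedure was a previously published standard one, using a reference drug as positive control. Results are expressed as percent inhibition and IC50.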

| SMILES | IC50 [2] [µg/mL] | IC50 [5] [µg/mL] | IC50 [6] [µg/mL] | IC50 [1] [µg/mL] | IC50 [3] [µg/mL] | % Inhibition [4] [%] | % Inhibition [7] [%] | % Inhibition [8] [%] |
| --- | --- | --- | --- | --- | --- | --- | --- | --- |
| COc1ccc(CC(=O)Nc2ccc(SC)nn2)cc1 | > 8.68 | > 8.68 | > 8.68 | > 8.68 | > 8.68 | 100 | 0 | – |
| COc1ccc(-c2cn3c(CCC(=O)Nc4ccccc4SC)csc3n2)cc1 | 4.22 (≈ 9.95 µM) | > 12.7 | > 12.7 | 5.77 (≈ 13.6 µM) | > 12.7 | 100 | 20 | – |
| COc1ccc(C(=O)Nc2ccc(SCC(=O)N3CCCC3)nn2)c(OC)c1 | > 12.1 | > 12.1 | > 12.1 | > 12.1 | > 12.1 | 100 | 0 | – |
| CCOCC(=O)Nc1ccc(-c2nnc(N(C)c3ccc(OC)cc3)s2)cc1 | > 12 | > 12 | > 12 | > 12 | > 12 | 100 | 0 | – |
| O=C(CCc1csc(NC(=O)c2ccco2)n1)NCCc1c[nH]c2ccccc12 | > 12.3 | > 12.3 | > 12.3 | 5.75 (≈ 14.1 µM) | 3.18 (≈ 7.78 µM) | 100 | 0 | – |
| Cc1noc(C)c1S(=O)(=O)Nc1cccc(-c2csc3nc(C)c(C)c(=O)n23)c1 | > 12.9 | > 12.9 | 0.418 (≈ 0.971 µM) | > 12.9 | > 12.9 | 0 | 0 | – |
| CC(C)(C)c1ccc(C(=O)N2CCN(c3ccc(Nc4ccncc4)nn3)CC2)cc1 | 4 (≈ 9.6 µM) | 3.68 (≈ 8.84 µM) | 4.04 (≈ 9.71 µM) | 4.1 (≈ 9.85 µM) | 3.49 (≈ 8.39 µM) | 100 | 0 | – |
| c1ccc2c(CCNc3ncnc4[nH]ncc34)c[nH]c2c1 | > 8.35 | > 8.35 | > 8.35 | 2.44 (≈ 8.76 µM) | > 8.35 | 100 | 0 | – |
| Cc1nc2c(ccc3nc(Nc4nc5ccc(C(C)C)cc5s4)sc32)s1 | 0.385 (≈ 0.971 µM) | 3.97 (≈ 10 µM) | 0.385 (≈ 0.971 µM) | 4.11 (≈ 10.4 µM) | 3.59 (≈ 9.04 µM) | – | 25 | 0 |
| O=C(Nc1nnc(-c2ccco2)o1)c1cc(-c2ccccc2)nc2ccccc12 | 3.23 (≈ 8.45 µM) | 9.02 (≈ 23.6 µM) | 3.71 (≈ 9.71 µM) | 0.305 (≈ 0.798 µM) | 2.04 (≈ 5.33 µM) | – | 0 | 0 |
| CCOC(=O)Cn1/c(=N/C(=O)CSC(C)=O)sc2ccccc21 | 0.342 (≈ 0.97 µM) | > 10.6 | > 10.6 | > 10.6 | > 10.6 | – | 0 | 0 |

The next lines start with results.

| IC50 [2] [µg/mL] | IC50 [5] [µg/mL] | IC50 [6] [µg/mL] | SMILES | IC50 [1] [µg/mL] | IC50 [3] [µg/mL] | % Inhibition [4] [%] | % Inhibition [7] [%] | % Inhibition [8] [%] |
| --- | --- | --- | --- | --- | --- | --- | --- | --- |
| > 11.8 | > 11.8 | 0.383 (≈ 0.971 µM) | Cc1cc(=O)n2c(-c3cccc(NC(=O)Nc4ccc(F)cc4)c3)csc2n1 | > 11.8 | > 11.8 | 0 | 0 | – |
| > 11 | > 11 | > 11 | COc1ccc(-c2cn3c(C(=O)Nc4ccccc4F)csc3n2)cc1 | > 11 | > 11 | 100 | 0 | – |
| 4.27 (≈ 9.49 µM) | > 13.5 | 4.37 (≈ 9.71 µM) | O=C(Nc1nnc(-c2ccc3c(c2)OCCO3)o1)c1cc(-c2ccccc2)nc2ccccc12 | 0.434 (≈ 0.963 µM) | 4.33 (≈ 9.6 µM) | – | 70 | 0 |
| 2.97 (≈ 8.01 µM) | > 11.1 | > 11.1 | COc1cccc2sc(Nc3nc4ccc(NC(C)=O)cc4s3)nc12 | 0.388 (≈ 1.05 µM) | > 11.1 | – | 90 | 0 |
| > 11 | > 10.4 | 3.35 (≈ 9.71 µM) | O=C(Nc1nnc(-c2cccnc2)o1)c1cccc(Br)c1 | 0.705 (≈ 2.04 µM) | 8.09 (≈ 23.4 µM) | – | 25 | 0 |
| > 10.2 | > 10.2 | > 10.2 | COc1cccc2sc(Nc3nc(-c4ccncc4)cs3)nc12 | 0.132 (≈ 0.388 µM) | 4.5 (≈ 13.2 µM) | – | 25 | 0 |
